Laboratory results from ChEMBL document CHEMBL1148289, “Computer-aided design, synthesis, and anti-HIV-1 activity in vitro of 2-alkylamino-6-[1-(2,6-difluorophenyl)alkyl]-3,4-dihydro-5-alkylpyrimidin-4(3H)-ones as novel potent non-nucleoside reverse transcriptase inhibitors, also active against the Y181C variant” (J Med Chem, 2004).

Experiments:
[1] = Ratio of wild type IIIB to that of Y181C HIV-1 induced cytopathogenicity; format: functional
[2] = system: MT4; assay: Effective dose required to achieve protection of MT-4 cells from Y181C HIV-1 induced cytopathogenicity; format: functional, cell-based; conditions: Homo sapiens
Outline: (§1)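 MT-4 cells (1 × 10^4/well) in RPMI 1640 with 10% FCS, infected with 100 CCID50 of HIV-1 (IIIB wild type or Y181C), compounds from DMSO stock diluted in medium at various concentrations. After 4 days at 37 °C, viable cells counted by MTT. EC50 is the dose giving 50% protection from virus cytopathicity. Mean of at least two experiments.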

[3] = target: Human immunodeficiency virus type 1 reverse transcriptase (Human immunodeficiency virus 1, UniProt Q72547); assay: Inhibitory concentration required to inhibit the HIV-1 reverse transcriptase activity
Outline: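 Purified recombinant HIV-1 RT, RNA-dependent polymerase activity. Template/primer poly(rC)-oligo(dG)12–18 at 0.5 OD260 unit/mL, with [3H]dGTP. Incubated 30 min at 37 °C, then acid-insoluble radioactivity counted on glass fiber filters. IC50 is the dose halving activity. Mean of at least two experiments.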

[4] = system: MT4; assay: Effective dose required to achieve protection of MT-4 cells from wild type IIIB HIV-1 induced cytopathogenicity; format: functional, cell-based; conditions: Homo sapiens; outline: as §1
[5] = Ratio of CC50 to that EC50 in mock infected cells; format: functional
Outline: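 Selectivity index is the ratio of CC50 (mock-infected MT-4 viability, MTT, 4 days) to EC50 (protection of HIV-1 IIIB-infected MT-4 cells, MTT, 4 days), both from parallel assays.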

[6] = system: MT4; assay: Effective dose required to achieve protection of MT-4 cells from HIV-1 induced cytopathogenicity; format: functional, cell-based; conditions: Homo sapiens
Outline: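 MT-4 cells (RPMI 1640, 10% FCS, 37 °C, 5% CO2), 1 × 10^4 per well, were infected with 100 CCID50 of HIV-1 IIIB in the presence of graded compound concentrations. Compounds came from 200 mM DMSO stocks diluted into medium. After 4 days at 37 °C, viable cells were counted by MTT. The value is the dose giving 50% protection, as a mean of at least two experiments.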

[7] = system: MT4; assay: Cytotoxic concentration required to reduce the viability of mock-infected MT-4 cells; format: functional; conditions: Homo sapiens
Outline: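 Mock-infected MT-4 cells, 1 × 10^4 per well, were exposed to graded compound concentrations in parallel with the antiviral assay. Compounds came from 200 mM DMSO stocks diluted into medium. After 4 days at 37 °C, viability was measured by MTT. The value is the dose reducing viability by 50%, as a mean of at least two experiments.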

Compound | Ratio [1] | EC50 [2] [nM] | IC50 [3] [nM] | EC50 [4] [nM] | Selectivity index [5] | EC50 [6] [nM] | CC50 [7] [nM]
O=C1Nc2ccc(Cl)cc2[C@@](C#CC2CC2)(C(F)(F)F)O1 | 6 | – | – | – | – | – | –
Cc1c(C(C)c2c(F)cccc2F)nc(NC2CCCC2)[nH]c1=O (stereo not drawn) | 5.3 | 160 | 35 | 30 | 4500 | 20 | 90000
Cc1c(Cc2c(F)cccc2F)nc(NC2CCCC2)[nH]c1=O | – | – | 30 | – | >10000 | 20 | > 200000
Cc1c(C(C)c2c(F)cccc2F)nc(SC2CCCC2)[nH]c1=O (stereo not drawn) | 13 | 200 | – | 15 | >33333 | 6 | > 200000
CC(c1cc(=O)[nH]c(NC2CCCC2)n1)c1c(F)cccc1F (stereo not drawn) | – | – | 40 | – | 3500 | 30 | 76000
CC(c1cc(=O)[nH]c(SC2CCCC2)n1)c1c(F)cccc1F (stereo not drawn) | – | – | 30 | – | >6666 | 30 | > 200000
Cc1ccnc2c1NC(=O)c1cccnc1N2C1CC1 [NEVIRAPINE] | > 81 | > 30000 | – | – | – | – | –
Cc1c(Cc2c(F)cccc2F)nc(SC2CCCC2)[nH]c1=O | – | – | – | – | > 2500 | – | > 200000
O=c1cc(Cc2c(F)cccc2F)nc(SC2CCCC2)[nH]1 | – | – | – | – | >2500 | – | > 200000
O=c1cc(Cc2c(F)cccc2F)nc(NC2CCCC2)[nH]1 | – | – | 70 | – | >2222 | 90 | > 200000
CCOCn1c(Cc2ccccc2)c(C(C)C)c(=O)[nH]c1=O [EMIVIRINE] | – | – | – | – | 6666 | – | 200000
